The text below walks through data of ChEMBL document CHEMBL1154192, “A series of 1, 2-coupled indane dimers with mast cell stabilisation and smooth muscle relaxation properties” (Eur J Med Chem, 2009).

The subject of assay [1] is Ileum. Briefly: Inhibition of calcium-induced contraction in guinea pig ileum at 10 uM. The format is functional. The settings on record: Cavia porcellus. Summed up:
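Guinea-pig ileum was suspended in calcium-free Krebs solution containing 45 mM K+ and contracted by bringing bath calcium to 2.5 mM (sustained >40 min). At stable maximal contracture a single 1 × 10⁻⁵ M concentration was added. Inhibition is given as percentage of stimulated contraction, mean ± SEM, n = 6–12.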

For a further assay, the system named is Mast cell. The experiment in a line: Inhibition of compound 48/80-induced histamine release in Wistar rat peritoneal mast cell at 20 uM treated 10 mins before compound 48/80 challenge. Type of assay: functional. An outline of the steps:
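Peritoneal cells were lavaged from female Wistar rats (250–350 g) into prewarmed (37 °C) HEPES-buffered salt solution, without purification. Cells were centrifuged, washed three times and held at 4 °C. Inhibition is given as percentage of stimulated release, mean ± SEM, n = 5–10.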

Assay [2] has as its system Ileum. The experiment in a line: Inhibition of calcium-induced contraction in guinea pig ileum. Particulars: Cavia porcellus. Type of assay: functional, tissue-based. An outline of the steps: (§1)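 Isolated guinea-pig ileum in high-potassium (45 mM), calcium-free modified Krebs solution. Sustained contractures (>40 min) were elicited by raising bath CaCl2 to 2.5 mM. Once contraction reached a stable maximum, compound was added cumulatively (3 × 10⁻⁸ – […]). IC50 was calculated from the concentration-effect curve.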

Assay [3] concerns Ileum. The experiment in a line: Inhibition of calcium-induced contraction in guinea pig ileum at 0.01 uM. Type of assay: functional. Particulars: Cavia porcellus. Summed up:
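Isolated guinea-pig ileum in high-potassium (45 mM), calcium-free modified Krebs solution. Sustained (>40 min) contractures were elicited by raising bath calcium to 2.5 mM with CaCl2. At stable maximum, a single concentration (1 × 10^-8 M) was added. Inhibition was expressed as a percentage of stimulated values, mean ± SEM, n = 6.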

Assay [4] concerns Ileum. Briefly: Inhibition of calcium-induced contraction in guinea pig ileum at 0.001 to 0.1 uM. The settings on record: Cavia porcellus. The format is functional, tissue-based. Summed up: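 Isolated guinea-pig ileum in high-potassium (45 mM), calcium-free modified Krebs solution. CaCl2 was added to raise bath calcium to 2.5 mM, giving sustained (>40 min) contractures. At stable maximum, drug was added cumulatively at […] to 1 × 10^-7 M. Read-out was inhibition of contracture; IC50 was calculated from the concentration-effect curve.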

Assay [5] relates to Ileum. Briefly: Inhibition of calcium-induced contraction in guinea pig ileum at 0.03 to 10 uM. The format is functional, tissue-based. The settings on record: Cavia porcellus. An outline of the steps:
as §1

Consider `O=C1c2ccccc2CC1(Cc1ccccc1)C1=CCc2ccccc21` (stereo unspecified), for which the inhibition at 10 µM with Ileum [1] stood at 18.9%. Besides, the inhibition at 20 µM with Mast cell was 24.7%.
The like results for `CCCCCC1(C2=CCc3ccccc32)Cc2ccccc2C1=O` (stereo unspecified) were, in that order, 18% and -3.2%.
The like results for `CCC1(C2=CCc3ccccc32)Cc2ccccc2C1=O` (stereo unspecified) were, in that order, 49.6% and 19.4%.
Turning to `Cc1cc2c(c(C)c1CCO)C(=O)C(C)(C)C2` [PTEROSIN Z], the IC50 in the assay with Ileum [2] amounted to 1300 nM.
Turning to `COC(=O)c1ccc(CC2(C3=CCc4ccccc43)Cc3ccccc3C2=O)cc1` (stereo unspecified), in the assay with Ileum [1], the inhibition at 10 µM was determined as 31.5%. The inhibition at 20 µM in the assay on Mast cell is -27.8%.
In the same order, the values of `CC/C=C/CC1(C2=CCc3ccccc32)Cc2ccccc2C1O` (stereo unspecified) are 25.6% and 49.7%.
`COC(=O)C1=C(C)NC(C)=C(C(=O)OC)C1c1ccccc1[N+](=O)[O-]` [NIFEDIPINE]: the inhibition at 0.01 µM in the assay on Ileum [3] stood at 48.1%. In addition, the half-maximal inhibitory concentration (IC50) with Ileum [2] and in the assay with Ileum [4] was 14.7 nM throughout.
Turning to `CCCC1(C2=CCc3ccccc32)Cc2ccccc2C1=O` (stereo unspecified), the inhibition at 10 µM in the assay on Ileum [1] turned out to be 51.7%. In the assay with Mast cell, the inhibition at 20 µM was 41.2%.
The like results for `CC1(C2=CCc3ccccc32)Cc2ccccc2C1=O` (stereo unspecified) were, in that order, 41.3% and 15.6%.
On to `CC/C=C/CC1(C2=CCc3ccccc32)Cc2ccccc2C1=O` (stereo unspecified), for which, in the assay on Ileum [1], the inhibition at 10 µM was 19.9%. Also, in the assay with Mast cell, the inhibition at 20 µM came out at 32.5%.
Turning to `O=C(O)c1cc(=O)c2c(OCC(O)COc3cccc4oc(C(=O)O)cc(=O)c34)cccc2o1` [CROMOLYN SODIUM], the inhibition at 20 µM with Mast cell is 9.1%.
Turning to `O=C(O)CC1(C2=CCc3ccccc32)Cc2ccccc2C1=O` (stereo unspecified), the inhibition at 10 µM with Ileum [1] was found to be 1.8%. Further, in the assay on Mast cell, the inhibition at 20 µM stood at 10.3%.
Take `C=CCC1(C2=CCc3ccccc32)Cc2ccccc2C1O` (stereo unspecified): the IC50 in the assay on Ileum [2] amounted to 6200 nM; in the assay with Ileum [5] it was 6.2 µM. The inhibition at 10 µM with Ileum [1] was determined as 79.5%. Moreover, the inhibition at 20 µM in the assay on Mast cell was -35.5%.
In the case of `CCCC1(C2=CCc3ccccc32)Cc2ccccc2C1O` (stereo unspecified), the inhibition at 10 µM with Ileum [1] amounted to 34.3%. Also, the inhibition at 20 µM with Mast cell was -26%.
The like results for `COC(=O)CC1(C2=CCc3ccccc32)Cc2ccccc2C1=O` (stereo unspecified) were, in that order, 20.5% and 21.9%.
